Measurements reported in ChEMBL document CHEMBL4513216, “Probing the Open Global Health Chemical Diversity Library for Multistage-Active Starting Points for Next-Generation Antimalarials” (ACS Infect Dis, 2020).

Test: Toxicity liver stage against HepG2, at 10uM
Assay type: cell-based
Set-up: test concentration 10 uM, cell line HepG2-A16-CD81EGFP
Settings: human, HepG2-A16-CD81EGFP cells; read-out: INHIBITION
Summary of the method: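 Uninfected HepG2-A16-CD81EGFP cells, 3 × 10^3 per well, 1536-well, plated on prespotted compound at 10 μM final, parasite-free screening media added to match infected plates; puromycin 10 μM positive, DMSO 0.5% negative; run in parallel with 48 h PbLuc assay at 37 °C, 5% CO2; viability by CellTiter-Glo luminescence, normalized to controls.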

Row | Compound | cytotoxicity at 10 µM
1 | CCOC(=O)CNC(=O)c1cccnc1Oc1ccc(Cl)cc1 | 1.63%
2 | N#Cc1cccc(N2CCOCC3(CCCN(C(=O)NC4CC4)C3)C2)c1 (stereo unspecified) | 14.1%
3 | O=C(c1cc2c(s1)CCN2C(=O)C1CC1)N1CCCC1 | 2.62%
4 | Cc1nnc([C@@H]2CC[C@@H]3[C@@H](CCN3C3CCC3)O2)o1 | 8.19%
5 | Cc1nnc([C@@]23CCO[C@@H]2CCN(S(C)(=O)=O)C3)o1 | 9.16%
6 | Cc1ccc(CN2CC[C@H]3OCC[C@@]3(C(=O)N3CCCO3)C2)s1 | 2.08%
7 | COc1ccccc1-c1ccnc2nc(N3CCCCC3)[nH]c(=O)c12 | 7.36%
8 | CN(CC1CC1)c1ccc2ccc(C(=O)NCCN3CCOCC3)cn12 | 5.57%
9 | CC(C)CN1CCC2(CCN(Cc3ccsc3)CC2)C1=O | 5.24%
10 | Cc1nc([C@@H]2C[C@@H]3CCN(C(=O)c4occc4C)C[C@H]3O2)no1 | -1.04%
11 | Cn1nc(C(=O)NCc2cccs2)c2c1CCS(=O)(=O)C2 | -0.328%
12 | CN1CCc2nc(C3CCCN(S(=O)(=O)N4CCCC4)C3)ncc2C1 (stereo unspecified) | 2.4%
13 | c1cnc(Nc2ccc(C3CCCCN3Cc3ccncc3)cn2)nc1 (stereo unspecified) | -1.57%
14 | Cc1cncc(C2CCN(Cc3ccncc3)CC2)n1 | -3.08%
15 | CC(=O)N1CCN(c2cc(C)ncn2)CC(CO)C1 (stereo unspecified) | 2.94%
16 | c1cnc(N2CCC(c3cc4cccnc4[nH]3)CC2)nc1 | -7.28%
17 | COCCC(=O)N1CCCC1c1nc(O)cc(C(C)C)n1 (stereo unspecified) | -26.4%
18 | CC(C)c1cc(O)nc(C2CCCN2C(=O)C(C)(C)C)n1 (stereo unspecified) | -17.8%
19 | OCCN1CCC(c2cncc(-c3cccc(Cl)c3)n2)CC1 | -31.7%
20 | Cc1cc(CN2CCC(O)(Cn3ccc4ncccc43)CC2)c(C)s1 | -16.1%
21 | CC(=O)Nc1nc(C2CCN(C(C)C)CC2)cs1 | -3.3%
22 | Cc1cc(C2CCCN(C(=O)c3cccnc3)C2)ccn1 (stereo unspecified) | -21.3%
23 | Cc1ccc(C(=O)N2CCC[C@@H]2Cn2nnc3c(O)nc(C)nc32)cc1 | -10.3%

Row | Compound | cytotoxicity at 10 µM
24 | Cc1cc(-c2cc(F)ccc2C(=O)O)nc(C2CCCN(C)C2)n1 (stereo unspecified) | -11.4%
25 | Cc1cccc(CN2CCC(c3nnc(-c4scnc4C)o3)CC2)c1 | -3.8%
26 | CC(C)(C)C(=O)N1CCC(c2nc(O)cc(-c3ccccn3)n2)CC1 | -1.13%
27 | CN(Cc1ccc(F)cc1)CC1(O)CCN(C(=O)c2ccccc2)C1 (stereo unspecified) | -1.7%
28 | Oc1nc(N2CCOCC2)nc2c1CCN(Cc1cccnc1)CC2 | -3.71%
29 | CC(C)NC(=O)N1CCn2c(nnc2C2CCCN2)C1 (stereo unspecified) | -1.32%
30 | CS(=O)(=O)N1CC2(CCCN2Cc2ccc(Cl)cc2)Cc2ccccc21 (stereo unspecified) | 17%
31 | COCC(=O)N1CCN(C(C)C(=O)NC(C)C)CC1 (stereo unspecified) | 1.06%
32 | CCn1cc(CNC(C)c2noc(-c3ccc(Cl)cc3)n2)cn1 (stereo unspecified) | 3.63%
33 | Cc1ncc(C(=O)N2CCCC2c2c(C)nn(C)c2C)s1 (stereo unspecified) | 1.51%
34 | CCC(C)(C)N(C)CCOc1cccc(S(C)(=O)=O)c1 | -8.42%
35 | CCN1CCN2CCCN(S(=O)(=O)c3ccc(S(C)(=O)=O)cc3)C2C1=O (stereo unspecified) | 5.36%
36 | Cc1noc(CCCC(=O)NCC(c2ccco2)N2CCCC2)n1 (stereo unspecified) | -0.363%
37 | Cc1cnn(CCC(=O)NS(=O)(=O)N2CCCc3ccccc32)c1 | 9.73%
38 | Cc1cc(C(=O)OCC2CCCN2C(N)=O)c(C)o1 (stereo unspecified) | 6.72%
39 | O=C(Cc1ccc2c(c1)CCO2)Nc1ccc(-n2cncn2)nc1 | 3.62%
40 | COC(=O)C1CN(Cc2ccccc2C(C)(C)C#N)CCO1 (stereo unspecified) | -1.78%
41 | Cc1cnn(CCNCC(O)c2ccc(C(F)(F)F)cc2)c1 (stereo unspecified) | 4.48%
42 | CC(C)Oc1ncc(C(=O)N2CCCC(C(=O)O)C2)cc1Cl (stereo unspecified) | -6.94%
43 | O=C(CN1CCCCC1Cn1cncn1)Nc1ccncc1 (stereo unspecified) | 11.2%
44 | c1cncc(CN(Cc2ccc(-n3ccnc3)cc2)CC2CCCO2)c1 (stereo unspecified) | -0.242%
45 | Cc1cnn(CC2CCCN2C(=O)c2ccc3c(c2)nnn3C)c1 (stereo unspecified) | 18.4%
46 | CC(NCC1CCN(CCO)CC1)c1ccc(Cl)cc1 (stereo unspecified) | -9.12%

Row | Compound | cytotoxicity at 10 µM
47 | CC(Cc1cccc(F)c1)NCc1cnc(N2CCN(C)CC2)nc1 (stereo unspecified) | -5.44%
48 | CN(C)CC1CN(Cc2cc(Cl)cc3cccnc23)CCO1 (stereo unspecified) | 5.26%
49 | Cc1cc(C)c(CNC(=O)NCc2nnc3n2CCC3)c(=O)[nH]1 | 22.1%
50 | Cn1cc(C(O)CNC(=O)Nc2cc(F)ccc2-n2cccn2)cn1 (stereo unspecified) | 1.01%
51 | CSC(CNS(=O)(=O)c1cnn(C)c1)c1cccc(Cl)c1 (stereo unspecified) | 4.63%
52 | CNc1nc2c(s1)C(=O)CN(C(=O)NCCc1ccccc1)C2 | -7.38%
53 | CC(C)[C@H](NS(C)(=O)=O)C(=O)NCc1cc(-c2ccco2)n[nH]1 | -9.13%
54 | COCC(=O)N1CC[C@]2(O)CCN(Cc3cccnc3OC)C[C@@H]2C1 | 8.72%
55 | CCCc1ccc(C(=O)N2CCc3c(nc(N(C)C)[nH]c3=O)C2)cc1 | 8.7%
56 | CCc1cc(NC2CCS(=O)(=O)CC2)nc(N2CCCCC2)n1 | -15.8%
57 | COc1cccc(OCC2CCCN(C(=O)c3ccc(N)nc3)C2)c1 (stereo unspecified) | 3.37%
58 | CCc1nnc(CN(CC)C(=O)C2CC(=O)N(Cc3cccnc3)C2)o1 (stereo unspecified) | 2.3%
59 | OCCn1ncc2c1CN(CC1CCOc3ccccc3C1)C2 (stereo unspecified) | -5.35%
60 | Cc1c(Cn2ccnc2-c2cc(CN(C)C)cs2)cnn1C | -0.309%
61 | COCCc1noc(CNC2CCSC2)n1 (stereo unspecified) | -15%
62 | Nc1nccc(N2CCC(Cc3ccccc3Cl)(C(=O)O)CC2)n1 | -21.8%
63 | OCCOCCN1CCCC1c1nc2cc(F)ccc2[nH]1 (stereo unspecified) | -17.5%
64 | Cc1nc(CCN(C)C(=O)C2COc3ccccc3C2)no1 (stereo unspecified) | -19.7%
65 | CCCNC(=O)c1ccc(NC(=O)c2cccc(OCC)c2)cc1 | -10.5%
66 | CSc1ccc(C(=O)N2CCOCC2c2c(C)nn(C)c2C)o1 (stereo unspecified) | -2.12%
67 | N#Cc1ccsc1NC(=O)CN1CCn2c(nnc2C2CC2)C1 | -14.5%
68 | Clc1ccc(CN2CCCC2Cn2cncn2)c2ncccc12 (stereo unspecified) | -9.66%
69 | Cc1[nH]ncc1C(=O)N1CCCC(c2ccn[nH]2)C1 (stereo unspecified) | 0.23%

Row | Compound | cytotoxicity at 10 µM
70 | O=C(O)c1cc(S(=O)(=O)N2CCOc3ccccc32)cc(Cl)c1Cl | -4.36%
71 | COc1cc(C)nc(N2CCN(C(=O)COCC3CC3)CC2)n1 | -5.92%
72 | CC(C(=O)N1CCN(Cc2ccc(C#N)cc2)CC1)n1ccnc1 (stereo unspecified) | -9.71%
73 | CC(C(=O)NCc1ccnc(N2CCN(C)CC2)c1)S(C)(=O)=O (stereo unspecified) | -13.9%
74 | Cn1ccnc1CN1CCN(CCOc2cccc(C#N)c2)CC1 | -18%
75 | CN(CC(=O)N1CCCCC1Cn1cccn1)Cc1ccccc1 (stereo unspecified) | -3.99%
76 | c1ncn(CC2CCCN2Cc2csc(C3CCCCC3)n2)n1 (stereo unspecified) | 1.77%
77 | O=C1C(NS(=O)(=O)c2ccc(F)cc2)CCN1Cc1ccccc1 (stereo unspecified) | -3.48%
78 | CC(Cn1cccn1)NC(=O)NCc1ccnc(OC2CCCC2)c1 (stereo unspecified) | -4.59%
79 | CCC(C)NC(=O)c1cc(Br)c2c(c1)OCCO2 (stereo unspecified) | -14.3%
80 | O=C(CN1CCOC(CNc2cccnn2)C1)NCc1ccccn1 (stereo unspecified) | -0.945%
81 | Cc1cnn(CC2CCCN2Cc2noc(-c3ccccc3)n2)c1 (stereo unspecified) | 0.441%
82 | COc1ccc(COCC(O)CNC(=O)c2cccc(OC)c2)cc1 (stereo unspecified) | -9.05%
83 | CNC(=O)C1CCN(C(=O)NCCc2ccc(Cl)s2)CC1 | -12.3%
84 | O=C(O)c1cc(S(=O)(=O)Nc2ccc(F)cc2Cl)cc2c1OCCO2 | -8.12%
85 | CCc1cccc(N2CCC(NC(=O)c3ccncc3)CC2)c1 | -13.9%
86 | O=C(NCC(=O)N1CCCC(c2ccccc2)CC1)c1ccoc1 (stereo unspecified) | -4.31%
87 | CCC(O)CN1CCN(C(=O)c2sccc2C(C)C)CC1 (stereo unspecified) | 6.89%
88 | NC(=O)c1csc(C(=O)N2CCCC(n3cccn3)C2)c1 (stereo unspecified) | -2.77%
89 | NC(=O)c1ccc(C(=O)N2CCCC(n3ccnc3)C2)s1 (stereo unspecified) | -20.5%
90 | Cc1noc(C)c1C(=O)NCC(c1ccc(F)cc1)N(C)C (stereo unspecified) | -0.0707%
91 | COCCN1CCC(N(Cc2noc(C3CC3)n2)C(C)=O)C1 (stereo unspecified) | -12.4%
92 | Cc1cccc(-c2ccc(C(=O)NCCN(C)C3CC3)c(=O)[nH]2)c1 | -6.81%

Row | Compound | cytotoxicity at 10 µM
93 | CCC1CN(CCNC(C)=O)CCN1CCOC (stereo unspecified) | -3.09%
94 | CCOc1cccc2c1OCC(C(=O)NS(=O)(=O)c1ccc(Cl)cc1)=C2 | -11.1%
95 | O=C(NCCOc1ccc2c(c1)OCO2)N1CCC1 | -6.24%
96 | CCc1cnc(CN2CCC(N(C)Cc3noc(C4CC4)n3)C2)o1 (stereo unspecified) | -10.2%
97 | COCCN1CCC2(CC1)CN(CCn1cccn1)C(=O)CO2 | 7.22%
98 | CCCS(=O)(=O)N1CCn2cc(CNc3ccccn3)nc2C1 | 9.1%
99 | COCCN1CCC12CCN(C(=O)Cc1cccs1)C2 (stereo unspecified) | 7.89%
100 | c1cnc(N2CCO[C@H]3CN(Cc4csnn4)C[C@H]32)cn1 | 4.23%
101 | O=C(c1cnccn1)N1CC2(CCN(Cc3ccsc3)C2)C1 | -4.23%
102 | CC(C)N(C)C[C@H]1OC[C@@H]2CCN(Cc3cccc(C#N)c3)C[C@@H]21 | 9.28%
103 | Cc1c(F)cccc1S(=O)(=O)NC(C)(C)CN | 0.926%
104 | CN1CCC2(CCN(CC3CC3)CC2)C1=O | 10.9%
105 | c1csc(CN2CCC3(CC2)CCN(CC2CC2)CC3)n1 | 3.17%
106 | CN1CCCn2c(nc(CNS(=O)(=O)C3CC3)cc2=O)C1 | 5.92%
107 | Cc1cccc(C(=O)N2C[C@@H]3CCN(c4cccnc4)C[C@@H]3C2)c1 | 3.76%
108 | Clc1ccccc1CN1CCc2nc(C3CCNCC3)ncc2C1 | -36.6%
109 | CN(C)CCOCc1ncn2c1CN(c1ncc(F)cn1)CCC2 | 15%
110 | c1cnc(N2CCOCC3(CCCN(Cc4cc[nH]n4)C3)C2)nc1 (stereo unspecified) | 3.35%
111 | COc1ccc(F)cc1C(=O)N1C[C@H]2CC(OC)C[C@H]2C1 (stereo partly specified) | -2.19%
